Results as given in ChEMBL document CHEMBL1147538, “Antibacterial activity of glycine betaine analogues: involvement of osmoporters” (Bioorg Med Chem Lett, 2004).

How the values were obtained:
Assay type in all cases: functional, organism-based
Brevibacterium linens = assay: Effect (1 mM) on Brevibacterium linens growth under stressing conditions; Expressed as absorbance (OD) at 570 nm; Control 1.76 nm
Klebsiella pneumoniae = assay: Effect (1 mM) on Klebsiella pneumoniae growth under stressing conditions; Expressed as absorbance (OD) at 570 nm; Control 1.80 nm
How it was run: (§1)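 Aerobic culture in a defined classic medium (M63, M9, SMM or LAS, chosen per species). Hyperosmotic stress was imposed with NaCl at 0.3–0.5 M final, set by each bacterium's salt tolerance. Each betaine analogue was added at 1 mM. Bacterial yield was read as absorbance at 570 nm and compared with a control culture without analogue.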

Enterobacter cloacae = assay: Effect (1 mM) on Enterobacter cloacae growth under stressing conditions; Expressed as absorbance (OD) at 570 nm; Control 1.25 nm; how it was run: as §1
Bacillus subtilis = assay: Effect (1 mM) on Bacillus subtilis growth under stressing conditions; Expressed as absorbance (OD) at 570 nm; Control 3.20 nm; how it was run: as §1
[1] = tested on: Corynebacterium glutamicum; assay: Effect (1 mM) on Corynebacterium glutamicum growth under stressing conditions; Expressed as absorbance (OD) at 570 nm; Control 0.87 nm; how it was run: as §1
Escherichia coli = assay: Effect (1 mM) on Escherichia coli growth under stressing conditions; Expressed as absorbance (OD) at 570 nm; Control 1.24 nm; how it was run: as §1
Enterococcus faecalis = assay: Effect (1 mM) on Enterococcus faecalis growth under stressing conditions; Expressed as absorbance (OD) at 570 nm; Control 1.16 nm
How it was run: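 Enterococcus was grown aerobically in defined M9 medium made hyperosmotic with NaCl (0.3–0.5 M final, set by tolerance). Each betaine analogue was supplied at 1 mM. Yield was read as OD at 570 nm against an untreated control.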

Sinorhizobium meliloti = assay: Effect (1 mM) on Sinorhizobium meliloti growth under stressing conditions; Expressed as absorbance (OD) at 570 nm; Control 1.46 nm
Aeromonas hydrophila = assay: Effect (1 mM) on Aeromonas hydrophila growth under stressing conditions; Expressed as absorbance (OD) at 570 nm; Control 1.65 nm; how it was run: as §1
Dickeya chrysanthemi = assay: Effect (1 mM) on Erwinia chrysanthemi growth under stressing conditions; Expressed as absorbance (OD) at 570 nm; Control 1.97 nm; how it was run: as §1
Citrobacter freundii = assay: Effect (1 mM) on Citrobacter freundii growth under stressing conditions; Expressed as absorbance (OD) at 570 nm; Control 1.09 nm; how it was run: as §1
Acinetobacter baumannii = assay: Effect (1 mM) on Acinetobacter baumannii growth under stressing conditions; Expressed as absorbance (OD) at 570 nm; Control 1.14 nm; how it was run: as §1
Serratia marcescens = assay: Effect (1 mM) on Serratia marcescens growth under stressing conditions; Expressed as absorbance (OD) at 570 nm; Control 1.03 nm; how it was run: as §1
Pseudomonas aeruginosa = assay: Effect (1 mM) on Pseudomonas aeruginosa growth under stressing conditions; Expressed as absorbance (OD) at 570 nm; Control 1.24 nm
Salmonella enterica = assay: Effect (1 mM) on Salmonella enterica growth under stressing conditions; Expressed as absorbance (OD) at 570 nm; Control 1.23 nm; how it was run: as §1

| SMILES | Absorbance (Brevibacterium linens) | Absorbance (Klebsiella pneumoniae) | Absorbance (Enterobacter cloacae) | Absorbance (Bacillus subtilis) | Absorbance [1] | Absorbance (Escherichia coli) | Absorbance (Enterococcus faecalis) | Absorbance (Sinorhizobium meliloti) | Absorbance (Aeromonas hydrophila) | Absorbance (Dickeya chrysanthemi) | Absorbance (Citrobacter freundii) | Absorbance (Acinetobacter baumannii) | Absorbance (Serratia marcescens) | Absorbance (Pseudomonas aeruginosa) | Absorbance (Salmonella enterica) |
| --- | --- | --- | --- | --- | --- | --- | --- | --- | --- | --- | --- | --- | --- | --- | --- |
| C[N+](C)(CC(=O)O)Cc1ccccc1[N+](=O)[O-] | 1.52 | 0.4 | 0.46 | 3.06 | 0.26 | 0.08 | 1.3 | 1.9 | 0.2 | 0.11 | 0.06 | 0.72 | 0.09 | 0.11 | 0.23 |
| COc1cccc(C[N+](C)(C)CC(=O)O)c1 | 1.45 | 0.7 | 1.11 | 3.2 | 0.63 | 0.18 | 1.12 | 1.7 | 1.05 | 0.25 | 1.23 | 1.16 | 0.48 | 1.07 | 1.11 |
| C[N+](C)(CC(=O)O)Cc1ccc([N+](=O)[O-])cc1 | 1.74 | 0.23 | 0.24 | 0.18 | 0.33 | 0.09 | 1.23 | 1.85 | 0.06 | 0.06 | 0.03 | 0.19 | 0.07 | 0.16 | 0.07 |
| C[N+](C)(CC(=O)O)Cc1ccccc1 | 0.88 | 0.46 | 1.05 | 3.2 | 0.43 | 0.12 | 1.24 | 2.3 | 0.16 | 0.22 | 1.32 | 0.93 | 0.21 | 0.06 | 1.24 |
